This is a sample that favours compounds with a hit; in the whole collection about 2.2% have one here.
HCT116 bCat-KO: beta-catenin-lacking colon tumor cell growth suppression; HCT116 beta-catenin knockout viability, CellTiter-Glo, 60 h; stronger effect = lower value; viability, % at 10 µM; 140,000 tested, 1.5% active;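 active means viability at or under a set limit, the compound median less 4 SD, cut at about 6% in these data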;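 further: 0% = Hyamine 1622 control at 20 µM and 100% = untreated cell control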
Autophagy HCS: alters autophagy in cells; MEF GFP-LC3 puncta imaging; test concentration mostly 10 µM; 190,000 tested, 0.98% active; AID 463193; calls only at 10 µM (by protocol);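 active means percentage of spot-positive cells more than 3 SD above its plate mean, without a fluorescence outlier flag or 80% toxicity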;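 further: spot-positive cell cutoff set from DMSO-treated cells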
sdo1 growth: restores growth of sdo1-depleted yeast | z-score at 10 µM | 140,000 tested, 0.21% active | S. cerevisiae sdo1-depleted JHY4D growth rescue, OD600 30 h; stronger effect = higher value; pdr5 snq2 efflux-pump mutant strain | AID 817;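 active means z-score above 3 at both the 24 hr and the 30 hr optical density reads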;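 further: z-score against mean and SD of all compound wells on the same plate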
HCT116 PTEN-null: growth suppressors of cells with PTEN tumor suppressor deletion | HCT116 PTEN-null viability, CellTiter-Glo, 60 h; stronger effect = lower value | viability, % at 10 µM | 140,000 tested, 1.2% active;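 active means viability at or below a set limit, 4 SD under the median of all tested compounds, cut at about 3.7% in these data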;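 further: PTEN knockout HCT116 line with beta catenin targeted HCT116 as companion control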
Dynein transport: dynein cargo transport inhibition; 220,000 tested, 0.47% active; z-score, hits read low; 3617.4 mouse cells, GR-EGFP nuclear translocation imaging; test concentration mostly 20 µM; stimulated with dexamethasone, 1 µM; stronger effect = lower value;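 active means plate z-score of nuclear minus cytoplasmic receptor signal below a set negative limit, without overly bright fluorescence or cell loss, cut at about -3.5 in these data, passing the limit was not always enough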;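 further: z-score of nuclear minus cytoplasmic ring GR-EGFP intensity difference per well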
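Also added – dexamethasone, 1.0 µM final · Buffer or medium – tet-free, stripped-serum medium · Schedule – induction 48 h, compound 1 h, agonist 30 min · Detection – formaldehyde fixation, Hoechst nuclear stain, 10x automated fluorescence imaging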
sdo1 rescue conf: SDO1-depleted yeast growth rescue confirmation; shares compounds with sdo1 growth; S. cerevisiae JHY4D (SDO1-depleted) growth rescue, OD600, 30 h; stronger effect = higher value; efflux-deficient strain, SNQ2 and PDR5 mutated; OD recovery (concentration not given with the values); 440 tested, 44% active;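 active means yeast growth recovered at 30 hours, either rising with dose fitted slope above 0.001 or with average optical density gain above 0.07, some results past the limit were not filed as active; inactive means growth falling with dose or no effect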;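 further: gain in OD600 from 0 h to 30 h averaged across all seven doses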
Numbers without * were called inactive; i = inactive; ? = inconclusive; · = no result given; + = active, no number.

SMILES	HCT116 bCat-KO	Autophagy HCS	sdo1 growth	HCT116 PTEN-null	Dynein transport	sdo1 rescue conf
Cc1ccc2nc(C(O)C(O)c3nc4ccc(C)cc4[nH]3)[nH]c2c1 (centres undefined)	109.4	i	-0.6	98.0	-0.912	·
CCOC(=O)c1c(NC(=O)CSc2nnc(-c3cccnc3)o2)sc2c1CCC2	90.5	i	-0.82	86.1	-0.16	·
CCOC(=O)c1cccc(NC(=O)CSc2nnc(COc3ccccc3C)o2)c1	101.0	i	1.25	91.3	0.674	0.054
Cc1ccc(-n2c(SCC(=O)N/N=C/c3c(C)nn(-c4ccccc4)c3C)nc3ccccc3c2=O)cc1	99.4	+	-0.68	100.9	0.0754	·
CCOC(=O)C(O)(NC(=O)c1cccnc1)C(F)(F)F (centres undefined)	80.4	i	8.05*	80.9	3.34	0.0927*
COc1ccc(-c2csc(N(CC3CCCO3)C(=O)c3cccs3)n2)cc1 (centres undefined)	50.9	i	-0.5	50.6	-0.201	·
C/C(=N\NC(=S)NC1CCCCC1)c1cccc(Br)c1	91.9	i	-0.7	84.0	2.9	·
N#C/C(=C\c1c[nH]c2ccccc12)C(=O)NCC1CCCO1 (centres undefined)	·	i	·	·	-0.772	·
CN1CCN(Cc2nc3c(c(=O)n(C)c(=O)n3C)n2CCCc2ccccc2)CC1	85.2	i	11.3*	89.1	-0.161	0.129*
COc1ccc(C2=NOC(C(=O)Nc3cccnc3)C2)cc1 (centres undefined)	92.9	i	3.45*	93.4	-0.759	0.0384
O=C1C2C3C=CC(C4CC34)C2C(=O)N1/N=C/c1cccs1 (centres undefined)	94.8	i	1.59	87.6	1.62	·
COc1ccc(C(=O)N=c2nc3ccccn3s2)cc1	26.2	i	1.94	24.9	0.92	0.0855*
O=C(NCCC1=CCCCC1)c1ccc(=O)oc1	97.6	i	0.27	95.2	-0.138	·
CC[C@H](C)[C@@H]1NC(=O)c2cc([N+](=O)[O-])cc(F)c2OCC[C@@H](C(N)=O)NC(=O)[C@H](CCCCN)NC1=O	93.9	i	-0.58	86.3	0.614	·
CCN(CC)c1ccc(C(=O)OCc2cc(=O)oc3cc(O)ccc23)cc1	0.9*	i	-0.76	0.2*	3.8	·
Cc1ccc(-n2c(SCC(=O)N(C)C3CCS(=O)(=O)C3)nc3ccccc3c2=O)cc1 (centres undefined)	·	i	·	·	-0.175	·
Cn1nnnc1SCC1=C(C(=O)O)N2C(=O)C(NC(=O)Cn3nc(C(F)F)cc3C3CC3)C2SC1 (centres undefined)	·	+	·	·	0.00811	·
Cc1cc(/C=N/Nc2ccc([N+](=O)[O-])cn2)c(C)n1-c1ccc(C(=O)O)cc1	·	i	·	·	-0.457	·
Cc1nc(CS(=O)(=O)c2ccccc2)cc(N2CCOCC2)n1	101.0	i	12*	92.1	0.178	0.0688*
CNC(=O)CCCc1nc(-c2ccccc2Cl)no1	105.1	i	0.56	115.7	-0.0552	·
COc1ccccc1NC(=O)CN1CCN(CC(=O)Nc2cc(NC(C)=O)ccc2OC)CC1	89.2	i	-0.22	87.6	-0.397	·
Nc1ccc(-n2nncc2-c2ccc(Cl)cc2)cc1	92.8	i	12.7*	89.0	-0.0975	0.0438
CCOc1ccc(C(=O)/C=C/c2ccc(OC)c(OC)c2)cc1	·	i	·	·	-1.87	·
Cc1cc(C)nc(N2CCCC(C(=O)NCc3ccccc3F)C2)n1 (centres undefined)	·	i	·	·	-0.204	·
COc1cc(OC)c(-c2c3cc(O)c(=O)cc-3oc3cc(O)c(O)cc23)cc1OC	74.0	i	3.77*	78.8	-1.51	-0.0253
SMILES	HCT116 bCat-KO	Autophagy HCS	sdo1 growth	HCT116 PTEN-null	Dynein transport	sdo1 rescue conf
Nc1nc(-c2ccco2)c(-c2ccco2)s1	112.0	i	13.2*	105.8	0.717	0.0706*
Cc1ccc2c(CC(=O)NC3=NCCS3)coc2c1	85.8	i	0.41	89.1	-0.786	·
O=C(Nc1nc2ccccc2n1CCOc1ccc(Cl)cc1)c1ccco1	5.4*	i	-1.54	6.4	0.666	·
CC(C)(C)NCC(O)(c1ccc(Cl)cc1)c1ccc(Cl)cc1	·	i	·	·	-1.5	·
CN(C)CCCNS(=O)(=O)c1ccc(N2CCC(c3ccc(Cl)cc3)=N2)cc1	1.2*	?	-2.22	1.1*	1.82	·
CCOC(=O)C1CCN(C(=O)c2ccco2)CC1	103.2	i	-0.02	106.7	0.913	·
S=C(Nc1ccccc1)Nc1nc2ccccc2n1CCOc1ccc(Br)cc1	1.6*	i	7.59*	2.1*	0.595	0.0895*
CCS(=O)(=O)Nc1ccc(-c2nnc(SCC(=O)c3ccc(NC(C)=O)c(OC)c3)o2)cc1	88.3	i	2.72	94.7	1.28	0.061
Nc1ccc2oc(C3CCCCC3)nc2c1	·	i	·	·	-0.189	·
COc1ccc(N2C(=O)CC(N3CCN(S(=O)(=O)c4cc(C)ccc4C)CC3)C2=O)cc1 (centres undefined)	·	i	·	·	0.115	·
Cc1ccc(Cn2c(CN3CC(C)OC(C)C3)nc3c2c(=O)n(C)c(=O)n3C)cc1 (centres undefined)	81.0	i	8.78*	88.4	-0.211	0.0574*
COc1ccc([N+](=O)[O-])cc1/C=N/Nc1nc(N2CCCCC2)nc(N2CCCCC2)n1	·	i	·	·	0.391	·
CCOC(=O)c1[nH]c(COC(=O)C2CC(=O)N(Cc3ccccc3)C2)c(C(=O)OCC)c1C (centres undefined)	85.0	i	4.6*	85.8	0.416	0.0462
COc1ccc(CNCC(O)(c2ccc(F)cc2)c2ccc(F)cc2)cc1	·	+	·	·	-0.437	·
CSCCC(NC(=O)c1ccc(Cl)cc1)C(=O)NC(C)(C)C (centres undefined)	90.9	i	0.67	94.2	-0.000636	·
COc1nnc(OC)c2ccccc12	105.4	i	0.05	97.4	1.28	·
O=[N+]([O-])c1ccc(N/N=C/c2ccc(OCc3cccc4ccccc34)cc2)nc1	·	+	·	·	-0.118	·
CCOc1ccc(/C=C/C(=O)c2ccccc2)cc1OC	8.8	i	-0.91	7.4	-2.44	·
CC(C(=O)Nc1cccnc1)N1C(=O)c2ccccc2C1=O (centres undefined)	87.9	i	4.06*	94.8	0.0713	0.0876*
O=C(/C(=C(\[O-])c1ccccc1)[n+]1ccc2ccccc2c1)c1ccccc1	84.3	i	7.91*	81.2	1.43	0.0395
FC(F)(F)c1cnc(-c2cnc3c(-c4ccc(Cl)cc4)cnn3c2)c(Cl)c1	103.2	i	0.48	100.1	0.62	·
CN(CC(=O)Nc1cccc(F)c1)CC(=O)Nc1cccc(S(N)(=O)=O)c1	·	·	·	·	-0.362	·
CCOC(=O)c1sc(NC(=O)CSc2nnnn2-c2ccc(C)c(C)c2)nc1C	102.2	i	1.53	95.0	0.741	0.0997*
O=C(CCCOc1ccc(Cl)cc1Cl)N/N=C/c1cccc([N+](=O)[O-])c1	43.0	i	1.32	28.7	-0.329	0.0593
COc1ccccc1S(=O)(=O)Cc1ccc(C(=O)N2CCCC2)o1	99.0	i	-0.27	100.2	-0.292	·

Source: PubChem
